According to ChEMBL document CHEMBL1153538, “Discovery of novel antileishmanial agents in an attempt to synthesize pentamidine-aplysinopsin hybrid molecule” (J Med Chem, 2009):
Values after ≈ are worked out from the molar mass of the structure shown. Active and inactive are the calls of the source. The calls are words filed in the database; no cut-off is given here.

How the values were obtained:
Leishmania donovani [1] = assay: Antileishmanial activity against Leishmania donovani MHOM/IN/Dd8 amastigote carrying firefly luciferase gene infected in mouse J774A1 cells assessed as relative luminescence unit at 10 ug/mL after 72 hrs; type: functional; details: MHOM/IN/Dd8, J774.A1, 72 h
Leishmania donovani [2] = assay: Antileishmanial activity against Leishmania donovani MHOM/IN/Dd8 […] carrying firefly luciferase gene infected in mouse J774A1 cells assessed as relative luminescence unit at 10 ug/mL after 72 hrs; type: functional; details: for inhibition at 10 µg/mL: MHOM/IN/Dd8, J774.A1, 72 h; for inhibition: J774.A1
J774.A1 [3] = assay: Cytotoxicity against mouse J774A1 by MTT assay; type: cell-based
How it was run: (§1)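 J774A.1 or KB cells were grown in RPMI with 10% FCS. Exponentially growing cells (1 × 10⁴/well) were exposed to a range of compound concentrations (DMSO stocks diluted in medium) for 72 h at 37 °C. MTT was added for 2 h, formazan was dissolved in DMSO, and absorbance was read at 544 nm. IC50 was the concentration giving 50% viability loss versus medium-only cells, estimated by template.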

Leishmania donovani [4] = assay: Antileishmanial activity against Leishmania donovani MHOM/IN/Dd8 amastigote carrying firefly luciferase gene infected in mouse J774A1 cells assessed as relative luminescence unit at 12.5 ug/mL after 72 hrs; type: functional; details: for inhibition: J774.A1
How it was run: (§2)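 J774A.1 macrophages (1.5 × 10⁴/well) were seeded in RPMI-1640 with 10% FCS at 37 °C under CO₂. After 24 h they were infected with stationary-phase luciferase-expressing promastigotes (4 × 10³/well). The medium was then replaced with compound at 0.195-12.5 μg/mL for 72 h. Steady Glo luminescence (RLU) was read, and inhibition was calculated against untreated controls. IC50 values are the mean of two independent assays.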

Leishmania donovani [5] = assay: Antileishmanial activity against Leishmania donovani MHOM/IN/Dd8 amastigote carrying firefly luciferase gene infected in mouse J774A1 cells assessed as relative luminescence unit after 72 hrs; type: functional, organism-based; details: MHOM/IN/Dd8, J774.A1, 72 h; how it was run: as §2
KB = assay: Cytotoxicity against human KB cells by MTT assay; type: cell-based; how it was run: as §1
[6] = Selectivity index, ratio of IC50 for Leishmania donovani MHOM/IN/Dd8 amastigote to IC50 for human KB cells
Leishmania donovani [7] = assay: Antileishmanial activity against Leishmania donovani MHOM/IN/Dd8 amastigote infected in golden hamster assessed as parasite reduction at 50 mg/kg, ip for 5 consecutive days; type: functional; parameters: scale not given: the % may be the effect or the level left; details: route intraperitoneal
How it was run: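 Golden hamsters (40-45 g) were infected intracardially with 1 × 10⁷ amastigotes. Animals with +1 infection by spleen biopsy were randomized, 5-6 per sample. Intraperitoneal dosing started 2 days after biopsy and ran for 5 consecutive days. Biopsies taken 7 days after the last dose were Giemsa-stained and counted. Percentage inhibition was corrected for initial burden and the rise in untreated controls.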

J774.A1 [8] = assay: Cytotoxicity against mouse J774A1 at 12.5 ug/mL by MTT assay; type: cell-based
Leishmania donovani [9] = assay: Ratio of drug to pentamidine for antileishmanial activity against Leishmania donovani MHOM/IN/Dd8 in mouse J774A1 cells by intracellular amastigote assay; type: functional, J774.A1

| Structure (SMILES) | inhibition at 10 µg/mL (Leishmania donovani [2]) [%] | IC50 (J774.A1 [3]) [µg/mL] | inhibition (Leishmania donovani [4]) | other results |
| --- | --- | --- | --- | --- |
| N/C(=N\O)c1ccc(OCCCCCn2cc(/C=C3\NC(=S)NC3=O)c3ccccc32)cc1 (mixture of isomers) |  |  |  | inhibition at 10 µg/mL (Leishmania donovani [1]): 0% |
| CN1C(=S)NC(=O)/C1=C\c1cn(CCCCCOc2ccc(C#N)cc2)c2ccccc12 | 46.4 | 14.8 (≈ 33.3 µM) |  |  |
| CSC1=N/C(=C\c2cn(CCCCCOc3ccc(C#N)cc3)c3ccccc23)C(=O)N1C | 63.2 | > 100 |  |  |
| O=C1NC(=S)N/C1=C\c1c[nH]c2ccccc12 |  |  | inactive | inhibition (Leishmania donovani [2]): inactive |
| N#Cc1ccc(OCCCCCn2cc(/C=C3\NC(=N)NC3=O)c3ccccc32)cc1 |  |  |  | inhibition at 10 µg/mL (Leishmania donovani [1]): 0% |
| CSC1=N/C(=C\c2cn(CCCCCOc3ccc(C#N)cc3)c3ccccc23)C(=O)N1 | 75.4 | > 100 |  |  |
| COc1ccc(C/N=C2\NC(=O)/C(=C/c3c[nH]c4ccccc34)N2)cc1OC |  |  | inactive | inhibition (Leishmania donovani [2]): inactive |
| N=C(N)c1ccc(OCCCCCOc2ccc(C(=N)N)cc2)cc1.O=S(=O)(O)CCO |  |  |  | IC50 (Leishmania donovani [5]): 20.4 µM; IC50 (KB): 2.7 µM; Ratio IC50 [6]: <1 |
| N#Cc1ccc(OCCCCCn2cc(/C=C3\NC(=O)NC3=O)c3ccccc32)cc1 |  | 33 (≈ 79.6 µM) | inactive | inhibition (Leishmania donovani [2]): inactive |
| Nc1cc(OCCCCCn2cc(/C=C3\NC(=S)NC3=O)c3ccccc32)ccn1 |  |  |  | inhibition at 10 µg/mL (Leishmania donovani [1]): 32.2% |
| O=C1N/C(=N\Cc2ccccc2)N/C1=C\c1c[nH]c2ccccc12 |  |  | inactive | inhibition (Leishmania donovani [2]): inactive |
| N#Cc1ccc(OCCCCCCn2cc(/C=C3\NC(=S)NC3=O)c3ccccc32)cc1 | 71.3 | 2.3 (≈ 5.17 µM) |  |  |
| N#Cc1ccc(OCCCCCn2cc(/C=C3\NC(=S)NC3=O)c3ccccc32)cc1 | 95.1 |  |  | inhibition at 12.5 µg/mL (Leishmania donovani [4]; MHOM/IN/Dd8, J774.A1, 72 h): 62%; IC50 (Leishmania donovani [5]): 18.2 µM; Activity (Leishmania donovani [7]): 62.1%; Activity (J774.A1 [8]): Non-toxic |
| N#Cc1ccc(OCCCCCn2cc(/C=C3\NC(=S)NC3=O)c3cc(Br)ccc32)cc1 (mixture of isomers) |  |  |  | inhibition at 10 µg/mL (Leishmania donovani [1]): 12.6% |
| COc1ccc(C/N=C2\NC(=O)/C(=C/c3cn(CCCCCOc4ccc(C#N)cc4)c4ccccc34)N2)cc1OC | 93.7 |  | inactive |  |
| CN1C(=S)NC(=O)/C1=C\c1cn(CCCCCOc2ccc(/C(N)=N/O)cc2)c2ccccc12 | 88.2 |  |  | IC50 (Leishmania donovani [5]): 2 µM; inhibition at 10 µg/mL (Leishmania donovani [1]): 99.3%; IC50 (KB): 108 µM; Ratio IC50 [6]: 53.4; fold change (FC) (Leishmania donovani [9]): 10 |
| CCCC/N=C1\NC(=O)/C(=C/c2cn(CCCCCOc3ccc(C#N)cc3)c3ccccc23)N1 | 88 |  | inactive |  |
| N#Cc1ccc(OCCCCn2cc(/C=C3\NC(=S)NC3=O)c3ccccc32)cc1 | 58.8 | > 100 |  |  |
| N#Cc1ccc(OCCCCCn2cc(C=O)c3ccccc32)cc1 |  |  | inactive | inhibition (Leishmania donovani [2]): inactive |
| O=C1NC(=S)N/C1=C\c1cn(CCCCCN2CCN(c3ccccc3)CC2)c2ccccc12 | 88.3 | > 100 | inactive |  |
| NC(=O)c1ccc(OCCCCCn2cc(/C=C3\NC(=S)NC3=O)c3ccccc32)cc1 (mixture of isomers) |  |  |  | inhibition at 10 µg/mL (Leishmania donovani [1]): 48.9% |
| O=C1NC(=S)N/C1=C\c1cn(CCCCCOc2ccccc2)c2ccccc12 | 40.7 | > 100 |  |  |
| N#Cc1ccc(OCCCCCn2cc(/C=C3\N/C(=N/Cc4ccccc4)NC3=O)c3ccccc32)cc1 | 93.9 |  | inactive |  |
| N#Cc1ccc(OCCCCCn2cc(/C=C3\N/C(=N/c4ccccc4)NC3=O)c3ccccc32)cc1 | 92.8 |  | inactive |  |
| N#Cc1ccc(OCCCCCn2cc(/C=C3\NC(=S)NC3=O)c3cccnc32)cc1 |  |  |  | IC50 (Leishmania donovani [5]): 6.5 µM; inhibition at 10 µg/mL (Leishmania donovani [1]): 97%; IC50 (KB): 187 µM; Ratio IC50 [6]: 28.6 |
